ChEMBL document CHEMBL1148329, “Synthesis and structure-activity studies on N-[5-(1H-imidazol-4-yl)-5,6,7,8-tetrahydro-1-naphthalenyl]methanesulfonamide, an imidazole-containing alpha(1A)-adrenoceptor agonist” (J Med Chem, 2004)
The source made the active and inactive calls. No cut-off for these calls is given here.

Assays:
[1] = molecular target: T1, Alpha-1A adrenergic receptor (Bos taurus, UniProt P18130); assay: In vitro binding affinity towards alpha-1A adrenergic receptor of bovine clone in radioligand binding assay
T1 sequence (P18130 whole entry): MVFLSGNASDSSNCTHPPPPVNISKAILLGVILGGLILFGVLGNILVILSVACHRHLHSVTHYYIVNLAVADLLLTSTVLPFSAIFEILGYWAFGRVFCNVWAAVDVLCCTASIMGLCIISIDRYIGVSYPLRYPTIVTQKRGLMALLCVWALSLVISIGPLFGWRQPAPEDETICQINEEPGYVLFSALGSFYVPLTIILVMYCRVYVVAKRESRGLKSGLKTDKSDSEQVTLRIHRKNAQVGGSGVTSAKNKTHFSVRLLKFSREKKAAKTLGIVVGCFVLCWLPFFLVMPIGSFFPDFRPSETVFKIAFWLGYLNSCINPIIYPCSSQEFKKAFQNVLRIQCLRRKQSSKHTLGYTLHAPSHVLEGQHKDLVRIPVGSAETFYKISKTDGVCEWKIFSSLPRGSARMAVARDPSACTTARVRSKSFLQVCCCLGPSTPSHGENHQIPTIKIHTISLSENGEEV

[2] = molecular target: Alpha adrenergic receptor 1A and 1B (Rattus norvegicus) (UniProt P15823+P43140); assay: Selectivity is ratio of pKi (binding affinity) of alpha-1B receptor to that of alpha-1A receptor.; type: protein assay
[3] = molecular target: Alpha adrenergic receptor 1A and 1D (Rattus norvegicus) (UniProt P23944+P43140); assay: Selectivity is ratio of pKi (binding affinity) of Alpha-1D to that of alpha1A; type: protein assay
[4] = molecular target: T2, Alpha-1D adrenergic receptor (Rattus norvegicus, UniProt P23944); assay: In vitro binding affinity towards alpha-1D adrenergic receptor of rat clone in radioligand binding assay
T2 sequence (P23944 whole entry): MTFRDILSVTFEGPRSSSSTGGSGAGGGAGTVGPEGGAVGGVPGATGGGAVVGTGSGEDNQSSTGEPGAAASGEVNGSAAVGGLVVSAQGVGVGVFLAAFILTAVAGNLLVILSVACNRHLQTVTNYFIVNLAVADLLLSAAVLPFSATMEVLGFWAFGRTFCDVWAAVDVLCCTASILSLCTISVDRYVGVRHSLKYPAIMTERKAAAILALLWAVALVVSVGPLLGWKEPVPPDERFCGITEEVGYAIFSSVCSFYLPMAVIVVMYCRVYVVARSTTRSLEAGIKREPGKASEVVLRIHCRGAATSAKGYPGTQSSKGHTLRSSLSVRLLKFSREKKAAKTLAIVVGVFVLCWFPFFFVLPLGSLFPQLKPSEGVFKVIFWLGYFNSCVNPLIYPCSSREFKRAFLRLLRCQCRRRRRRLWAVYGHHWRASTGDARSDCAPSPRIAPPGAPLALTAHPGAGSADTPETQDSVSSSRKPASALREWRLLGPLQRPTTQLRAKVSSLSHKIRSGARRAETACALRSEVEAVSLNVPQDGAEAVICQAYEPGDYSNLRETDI
Summary of the method: (§1)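 Radioligand binding at α1 subtypes: α1A from rat submaxillary gland, α1B hamster clone, α1D rat clone. Run essentially per an earlier method.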

[5] = molecular target: T3, Alpha-1B adrenergic receptor (Mesocricetus auratus, UniProt P18841); assay: In vitro binding affinity towards alpha-1B adrenergic receptor of hamster clone in radioligand binding assay; type: single protein; summary of the method: as §1
T3 sequence (P18841 whole entry): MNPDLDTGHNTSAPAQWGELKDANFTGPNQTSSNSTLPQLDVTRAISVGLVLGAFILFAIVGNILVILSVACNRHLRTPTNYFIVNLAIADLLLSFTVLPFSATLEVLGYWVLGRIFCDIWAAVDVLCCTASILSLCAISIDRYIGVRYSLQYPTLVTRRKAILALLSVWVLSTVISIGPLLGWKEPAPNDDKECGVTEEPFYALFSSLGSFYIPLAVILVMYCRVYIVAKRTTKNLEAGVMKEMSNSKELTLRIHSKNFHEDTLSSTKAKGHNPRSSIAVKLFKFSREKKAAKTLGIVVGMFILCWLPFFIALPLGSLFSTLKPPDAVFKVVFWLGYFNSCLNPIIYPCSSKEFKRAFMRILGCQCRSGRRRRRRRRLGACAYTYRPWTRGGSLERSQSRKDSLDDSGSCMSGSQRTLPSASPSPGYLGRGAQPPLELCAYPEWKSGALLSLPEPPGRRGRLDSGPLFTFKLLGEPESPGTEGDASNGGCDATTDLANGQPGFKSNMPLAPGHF

[6] = molecular target: T4, Alpha-1A adrenergic receptor (Rattus norvegicus, UniProt P43140); assay: In vitro binding affinity towards alpha-1A adrenergic receptor of rat submaxillary gland in radioligand binding assay; summary of the method: as §1
T4 sequence (P43140 whole entry): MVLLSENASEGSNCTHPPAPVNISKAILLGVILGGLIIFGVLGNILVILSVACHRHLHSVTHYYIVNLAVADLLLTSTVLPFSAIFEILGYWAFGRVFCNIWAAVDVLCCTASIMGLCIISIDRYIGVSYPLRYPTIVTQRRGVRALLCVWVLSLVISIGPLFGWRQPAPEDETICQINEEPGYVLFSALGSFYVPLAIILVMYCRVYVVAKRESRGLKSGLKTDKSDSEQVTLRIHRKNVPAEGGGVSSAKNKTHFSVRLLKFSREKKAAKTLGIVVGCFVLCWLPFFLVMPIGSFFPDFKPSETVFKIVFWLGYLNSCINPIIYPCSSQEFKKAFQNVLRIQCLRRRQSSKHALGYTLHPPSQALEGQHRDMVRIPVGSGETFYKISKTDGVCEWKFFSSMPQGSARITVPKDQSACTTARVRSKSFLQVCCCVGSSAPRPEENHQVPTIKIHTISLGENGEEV

[7] = molecular target: Alpha-1A adrenergic receptor (Oryctolagus cuniculus) (UniProt O02824); assay: Functional agonism of the compounds to constrict tissue containing the alpha-1A adrenergic receptor in rabbit urethra; Inactive
[8] = molecular target: T5, Alpha-2A adrenergic receptor (Homo sapiens, UniProt P08913); assay: In vitro binding affinity towards alpha-2A adrenergic receptor of human clone in radioligand binding assay
T5 sequence (P08913 whole entry): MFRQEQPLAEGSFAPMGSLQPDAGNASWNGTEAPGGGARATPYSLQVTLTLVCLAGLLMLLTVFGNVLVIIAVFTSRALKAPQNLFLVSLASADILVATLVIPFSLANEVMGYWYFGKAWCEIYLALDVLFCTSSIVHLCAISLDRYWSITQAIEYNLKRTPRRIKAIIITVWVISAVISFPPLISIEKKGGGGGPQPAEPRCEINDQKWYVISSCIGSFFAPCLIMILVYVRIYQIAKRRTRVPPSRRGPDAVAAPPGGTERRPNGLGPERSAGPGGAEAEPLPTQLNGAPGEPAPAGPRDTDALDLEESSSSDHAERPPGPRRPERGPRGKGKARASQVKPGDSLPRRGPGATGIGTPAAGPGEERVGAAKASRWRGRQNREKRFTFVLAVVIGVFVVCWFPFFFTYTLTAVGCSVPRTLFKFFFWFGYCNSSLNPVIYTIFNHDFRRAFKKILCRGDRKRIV

Rattus norvegicus = species on record: Rattus norvegicus; assay: Relative affinities for alpha2B and alpha1A receptors
[9] = Relative affinities for alpha-2a and alpha-1A receptors
[10] = molecular target: T6, Alpha-2B adrenergic receptor (Rattus norvegicus, UniProt P19328); assay: In vitro binding affinity towards alpha-2B adrenergic receptor of rat neonatal lung in radioligand binding assay
T6 sequence (P19328 whole entry): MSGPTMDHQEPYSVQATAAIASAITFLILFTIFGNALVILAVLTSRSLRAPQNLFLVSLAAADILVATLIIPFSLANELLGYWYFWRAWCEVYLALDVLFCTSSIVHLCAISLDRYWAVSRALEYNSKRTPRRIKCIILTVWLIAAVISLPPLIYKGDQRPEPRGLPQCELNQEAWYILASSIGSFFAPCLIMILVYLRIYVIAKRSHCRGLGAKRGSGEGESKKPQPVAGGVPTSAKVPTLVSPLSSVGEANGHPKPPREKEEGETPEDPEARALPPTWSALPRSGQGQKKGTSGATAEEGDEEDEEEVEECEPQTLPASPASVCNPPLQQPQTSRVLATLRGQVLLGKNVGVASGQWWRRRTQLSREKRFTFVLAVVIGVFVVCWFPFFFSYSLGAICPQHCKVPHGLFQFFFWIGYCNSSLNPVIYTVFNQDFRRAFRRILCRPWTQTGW

Chain of Alpha adrenergic receptor 1A and 1B (Rattus norvegicus) (P15823 whole entry, looked up, one chain of several): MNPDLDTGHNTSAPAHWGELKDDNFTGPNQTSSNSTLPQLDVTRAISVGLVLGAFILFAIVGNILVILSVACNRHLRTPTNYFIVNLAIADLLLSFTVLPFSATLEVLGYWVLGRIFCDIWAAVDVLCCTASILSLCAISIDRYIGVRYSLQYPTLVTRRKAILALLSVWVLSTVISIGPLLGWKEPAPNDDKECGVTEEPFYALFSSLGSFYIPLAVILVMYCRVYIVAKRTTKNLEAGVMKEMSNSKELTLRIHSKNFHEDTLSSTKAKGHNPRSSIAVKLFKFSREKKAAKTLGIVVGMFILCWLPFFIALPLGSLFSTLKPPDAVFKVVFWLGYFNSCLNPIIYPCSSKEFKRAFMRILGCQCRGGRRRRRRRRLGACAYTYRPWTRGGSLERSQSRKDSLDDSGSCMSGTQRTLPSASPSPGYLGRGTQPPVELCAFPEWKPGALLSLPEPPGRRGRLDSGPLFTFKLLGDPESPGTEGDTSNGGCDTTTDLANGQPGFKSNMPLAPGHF
Chain of Alpha-1A adrenergic receptor (Oryctolagus cuniculus) (O02824 whole entry, looked up): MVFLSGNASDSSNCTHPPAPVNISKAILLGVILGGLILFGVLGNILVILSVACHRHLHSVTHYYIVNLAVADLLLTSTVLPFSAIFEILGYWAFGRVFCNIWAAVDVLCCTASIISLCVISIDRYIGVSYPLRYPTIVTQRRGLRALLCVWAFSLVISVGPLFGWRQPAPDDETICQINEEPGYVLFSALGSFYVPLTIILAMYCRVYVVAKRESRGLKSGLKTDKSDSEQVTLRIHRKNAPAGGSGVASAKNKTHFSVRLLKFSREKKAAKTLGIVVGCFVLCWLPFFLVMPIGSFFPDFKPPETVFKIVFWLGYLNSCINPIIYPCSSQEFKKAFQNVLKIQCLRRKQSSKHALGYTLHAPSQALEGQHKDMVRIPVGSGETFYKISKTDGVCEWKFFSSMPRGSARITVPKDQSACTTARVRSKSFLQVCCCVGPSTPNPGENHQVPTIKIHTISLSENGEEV

Compound	Ki [1] [µM]	Selectivity [2]	Selectivity [3]	Ki [4] [µM]	Ki [5] [µM]	Ki [6] [µM]	pD2 [7]	Ki [8] [µM]	Selectivity (Rattus norvegicus)	Selectivity [9]	Ki [10] [µM]
COC(=O)Nc1cccc2c1CCCC2c1c[nH]cn1 (configuration not stated)	0.148	100	30								
CCS(=O)(=O)Nc1cccc(C2CCNC2)c1 (configuration not stated)		> 20	2	1	> 10	0.501	inactive				
CN(C)S(=O)(=O)Nc1cccc2c1CCCC2c1c[nH]cn1 (configuration not stated)	0.977	20	3		> 10						
Oc1cccc2c1CCCC2c1c[nH]cn1 (configuration not stated)	0.115	3	1	0.0309	0.145			0.00871	0.1	0.2	0.0038
